{"source": "paper PMC8463264", "about": "(Acta Pharmaceutica Sinica. B, 2020)", "key": {"[1]": {"test_system": "MC903-induced skin inflammation of ears of BALB/c mice", "experiment": "Mouse model of atopic dermatitis", "assay_type": "in vivo"}, "zebrafish embryos": {"test_system": "zebrafish embryos", "experiment": "Toxicity in zebrafish embryos", "assay_type": "in vivo", "in_short": "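Wild-type embryos dechorionated at 24 hpf with 1 mg/mL pronase in E3, then exposed 24 h in E3 containing peptide. Two independent assays per concentration, each on 10 × 3 embryos. Controls: PBS solvent diluted in E3 matching the highest-dose amount, and pleurocidin peptide NRC-03. Scored at 48 hpf by stereomicroscope: lysis/necrosis, delay/malformations, heart edema/reduced or absent circulation.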"}, "CXCR4-tropic HIV-1": {"test_system": "CXCR4-tropic HIV-1", "experiment": "X4-HIV-1 inhibition assay in TZM-bl reporter cells", "assay_type": "cell-based", "conditions": "for fold increase of antiviral (anti-HIV-1) activity over WSC02: ratio of IC50 values vs WSC02"}, "[2]": {"test_system": "CXCL12-induced intracellular Ca^2+ mobilization in BCR-ABL expressing murine pro/pre B cells", "experiment": "CXCL12-induced Ca2+ mobilization assay", "assay_type": "cell-based, mouse"}, "mice": {"test_system": "mice", "experiment": "Observation of visible or behavioral adverse effects in mice", "assay_type": "in vivo, mouse", "conditions": "administered topically onto the ears or intranasally into lungs of mice"}, "[3]": {"test_system": "immune cell infiltration into BAL of BALB/c mice", "experiment": "Mouse model of allergic airway hypereosinophilia", "assay_type": "in vivo", "conditions": "for effect on influx of macrophages into BAL: OVA-challenged mice"}, "CXCR4": {"molecular_target": "CXCR4 (Homo sapiens, UniProt P61073)", "sequence (P61073 whole entry)": "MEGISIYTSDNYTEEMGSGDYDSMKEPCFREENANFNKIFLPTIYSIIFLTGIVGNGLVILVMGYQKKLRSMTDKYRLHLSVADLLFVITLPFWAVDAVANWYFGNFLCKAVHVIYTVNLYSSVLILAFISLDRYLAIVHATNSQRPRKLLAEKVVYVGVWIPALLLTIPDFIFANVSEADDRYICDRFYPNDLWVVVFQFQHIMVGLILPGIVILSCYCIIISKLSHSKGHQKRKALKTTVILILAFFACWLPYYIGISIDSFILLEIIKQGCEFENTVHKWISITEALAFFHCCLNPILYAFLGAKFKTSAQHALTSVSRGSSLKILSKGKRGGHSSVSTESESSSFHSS", "experiment": "CXCR4 12G5 antibody competition assay on SupT1 cells", "assay_type": "binding"}, "[4]": {"conditions": "cited from earlier work"}, "[5]": {"test_system": "SupT1 migration towards a CXCL12 gradient", "experiment": "Transwell cell migration assay", "assay_type": "cell-based", "in_short": "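SupT1 cells (0.75 × 10^5) in RPMI with 0.1% BSA go into the upper chamber of a 5 μm polycarbonate transwell, with or without compound, and settle ~15 min. The lower chamber holds buffer with or without 100 ng/mL CXCL12 plus compound. After 4 h of migration at 37 °C (5% CO2), lower-chamber cells are counted by CellTiter-Glo and normalized to CXCL12-only. Mean ± SEM, n = 3; fold values compare IC50s.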"}, "[6]": {"conditions": "20 nmol/ear topically daily, day 11, mean ± SEM"}, "[7]": {"conditions": "16 μmol/kg intranasal, 2 h before each OVA challenge, BAL on day 8, mean ± SEM"}, "[8]": {"conditions": "2.5 nmol/ear every two days, day 11 (disease inducer)"}, "[9]": {"conditions": "315 nmol/ear topically daily, day 11, mean ± SEM"}, "[10]": {"conditions": "12.6 μmol/kg intranasal, 2 h before each OVA challenge, BAL on day 8, mean ± SEM"}}, "note": "Where no end group is shown, it is not given here.", "data": [{"molecule": "C[C@@H]1C[C@H]2[C@@H]3CCC4=CC(=O)C=C[C@]4(C)[C@@]3(F)[C@@H](O)C[C@]2(C)[C@@]1(O)C(=O)CO", "note": "[dexamethasone]", "values": [{"measurement": "inhibition of MC903-induced ear thickening", "setting": "[1]; [6]", "value": "96 ± 2", "unit": "%"}, {"measurement": "inhibition of disease score", "setting": "[1]; [6]", "value": "97 ± 2", "unit": "%"}]}, {"molecule": "GRRKRKWLRRIGKGVKIIGGAALDHL-NH2 [NRC-03]", "values": [{"measurement": "toxicity in zebrafish embryos (positive control)", "setting": "zebrafish embryos; 6 μmol/L, exposure 24 h", "value": "acutely toxic"}]}, {"molecule": "H-IVRWSKKFPCVS [JM#7]", "values": [{"measurement": "fold increase of antiviral (anti-HIV-1) activity over WSC02", "setting": "CXCR4-tropic HIV-1", "value": "about 2 fold"}]}, {"molecule": "H-LVRYTKKVPQVSTPTL [EPI-X4]", "values": [{"measurement": "effect on CXCL12-induced Ca2+ mobilization", "setting": "[2]; at the tested concentrations", "value": "almost inactive"}, {"measurement": "visible or behavioral adverse effects", "setting": "mice", "value": "did not observe visible or behavioral adverse effects"}, {"measurement": "inhibition of recruitment of B cells into BAL", "setting": "[3]; [7]", "value": "54 ± 9", "unit": "%"}, {"measurement": "inhibition of recruitment of T cells into BAL", "setting": "[3]; [7]", "value": "61 ± 8", "unit": "%"}, {"measurement": "inhibition of recruitment of eosinophils into BAL", "setting": "[3]; [7]", "value": "76 ± 7", "unit": "%"}, {"measurement": "inhibition of recruitment of neutrophils into BAL", "setting": "[3]; [7]", "value": "63 ± 7", "unit": "%"}, {"measurement": "effect on influx of macrophages into BAL", "setting": "[3]; 16 μmol/kg intranasal", "value": "not macrophages"}, {"measurement": "IC50", "setting": "CXCR4", "value": "3240 ± 620", "unit": "nM"}]}, {"molecule": "H-ILRWSKKVPCVS [JM#1]", "values": [{"measurement": "fold increase of antiviral (anti-HIV-1) activity over WSC02", "setting": "CXCR4-tropic HIV-1", "value": 9, "unit": "fold"}]}, {"molecule": "C=C1/C(=C\\C=C2/CCC[C@]3(C)[C@@H]([C@H](C)/C=C/[C@@H](O)C4CC4)CC[C@@H]23)C[C@@H](O)C[C@@H]1O", "note": "[MC903, calcipotriol hydrate]", "values": [{"measurement": "disease score (0-12, Table 3)", "setting": "[1]; [8]", "value": "9.4 ± 0.1"}, {"measurement": "increase of the ear thickness as compared to control", "setting": "[1]; [8]", "value": "3.1 ± 0.1", "unit": "fold"}]}, {"molecule": "c1cc(CN2CCCNCCNCCCNCC2)ccc1CN1CCCNCCNCCCNCC1", "note": "[AMD3100, Plerixafor]", "values": [{"measurement": "effect on CXCL12-induced Ca2+ mobilization", "setting": "[2]; 1 μmol/L compound", "value": "reduced Ca^2+ mobilization"}, {"measurement": "effect on CXCL12-induced Ca2+ mobilization", "setting": "[2]; 10 μmol/L compound", "value": "completely abrogated"}, {"measurement": "stability towards plasma proteases", "setting": "[4]", "value": "resistant to plasma proteases"}, {"measurement": "inhibition of MC903 induced ear thickness", "setting": "[1]; [9]", "value": "25 ± 7", "unit": "%"}, {"measurement": "inhibition of disease score", "setting": "[1]; [9]", "value": "18 ± 6", "unit": "%"}, {"measurement": "IC50", "setting": "CXCR4-tropic HIV-1; Human immunodeficiency virus 1, TZM-bl, read-out: IC50±SEM X4-HIV-1", "value": "12 ± 2", "unit": "nM"}, {"measurement": "inhibition of recruitment of B cells into BAL", "setting": "[3]; [10]", "value": "47 ± 17", "unit": "%"}, {"measurement": "inhibition of recruitment of T cells into BAL", "setting": "[3]; [10]", "value": "47 ± 15", "unit": "%"}, {"measurement": "inhibition of recruitment of eosinophils into BAL", "setting": "[3]; [10]", "value": "56 ± 13", "unit": "%"}, {"measurement": "inhibition of recruitment of neutrophils into BAL", "setting": "[3]; [10]", "value": "57 ± 14", "unit": "%"}, {"measurement": "inhibition of recruitment of total cells into BAL", "setting": "[3]; [10]", "value": "41 ± 13", "unit": "%"}]}, {"molecule": "H-IVRWSKKVPCVS [WSC02]", "values": [{"measurement": "visible or behavioral adverse effects", "setting": "mice", "value": "did not observe visible or behavioral adverse effects"}]}, {"molecule": "CC[C@H](C)[C@H](N)C(=O)N[C@@H](CC(C)C)C(=O)N[C@@H](CCCNC(=N)N)C(=O)N[C@@H](Cc1c[nH]c2ccccc12)C(=O)N[C@@H](CO)C(=O)N[C@@H](CCCNC(=N)N)C(=O)N[C@@H](CCCCN)C(=O)N[C@@H](CC(C)C)C(=O)N1CCC[C@H]1C(=O)N[C@@H](CS)C(=O)N[C@H](C(=O)N[C@@H](CO)C(=O)O)C(C)C", "note": "[JM#21]", "values": [{"measurement": "toxicity in zebrafish embryos (acute, developmental, cardiotoxicity)", "setting": "zebrafish embryos; exposure 24 h from 24 hpf, 3, 30 and 300 μmol/L, 60 embryos per group", "value": "not toxic"}, {"measurement": "visible or behavioral adverse effects", "setting": "mice", "value": "did not observe visible or behavioral adverse effects"}, {"measurement": "inhibition of MC903-induced ear thickening", "setting": "[1]; 400 nmol/ear topically daily, day 11, mean ± SEM", "value": "88 ± 4", "unit": "%"}, {"measurement": "fold more efficient than WSC02 in blocking migration", "setting": "[5]; vs WSC02", "value": 33, "unit": "fold"}, {"measurement": "fold more efficient than EPI-X4 in blocking migration", "setting": "[5]; vs wild type peptide EPI-X4", "value": "more than 1400 fold"}, {"measurement": "inhibition of recruitment of B cells into BAL", "setting": "[3]; [7]", "value": "71 ± 5", "unit": "%"}, {"measurement": "inhibition of recruitment of T cells into BAL", "setting": "[3]; [7]", "value": "73 ± 13", "unit": "%"}, {"measurement": "inhibition of recruitment of eosinophils into BAL", "setting": "[3]; [7]", "value": "80 ± 1", "unit": "%"}, {"measurement": "inhibition of recruitment of neutrophils into BAL", "setting": "[3]; [7]", "value": "42 ± 15", "unit": "%"}, {"measurement": "effect on influx of macrophages into BAL", "setting": "[3]; 16 μmol/kg intranasal", "value": "not macrophages"}, {"measurement": "IC50", "setting": "CXCR4", "value": "220 ± 20", "unit": "nM"}, {"measurement": "fold more active than AMD3100 in 12G5 competition", "setting": "CXCR4; vs AMD3100", "value": "about 3 fold"}, {"measurement": "fold more active than WSC02 in 12G5 competition", "setting": "CXCR4; vs WSC02", "value": "~2", "unit": "fold"}]}]}
